Compounds with a hit are over-represented: about 0.77% of the library has one in this group of screens.
mIAP inh: inhibitors of mouse IAP, primary screen, biochemical, luminescence, uHTS | purified mouse IAP, CDP-Star luminescence, 30 min | inhibition, % at 10 µM | actives 0.2% (n = 330,000);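 active = inhibition of at least 40% at 10 µM in the primary screen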;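 note: plate controls were DMSO with enzyme for no effect and no enzyme wells for full effect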
hIAP activ: human IAP activators, primary screen, biochemical, luminescence, uHTS. activation factor at 10 µM. Intestinal-type alkaline phosphatase (Homo sapiens), P09923. actives 0.16% (n = 330,000). purified human IAP, CDP-Star luminescence, 30 min; stronger effect = higher value; 1 = vehicle-only enzyme, 0 = enzyme-free background. AID 2524, 2010;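 active = activation factor of the enzyme at least 2-fold when tested at 20 µM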
Target sequence (P09923 whole entry, looked up): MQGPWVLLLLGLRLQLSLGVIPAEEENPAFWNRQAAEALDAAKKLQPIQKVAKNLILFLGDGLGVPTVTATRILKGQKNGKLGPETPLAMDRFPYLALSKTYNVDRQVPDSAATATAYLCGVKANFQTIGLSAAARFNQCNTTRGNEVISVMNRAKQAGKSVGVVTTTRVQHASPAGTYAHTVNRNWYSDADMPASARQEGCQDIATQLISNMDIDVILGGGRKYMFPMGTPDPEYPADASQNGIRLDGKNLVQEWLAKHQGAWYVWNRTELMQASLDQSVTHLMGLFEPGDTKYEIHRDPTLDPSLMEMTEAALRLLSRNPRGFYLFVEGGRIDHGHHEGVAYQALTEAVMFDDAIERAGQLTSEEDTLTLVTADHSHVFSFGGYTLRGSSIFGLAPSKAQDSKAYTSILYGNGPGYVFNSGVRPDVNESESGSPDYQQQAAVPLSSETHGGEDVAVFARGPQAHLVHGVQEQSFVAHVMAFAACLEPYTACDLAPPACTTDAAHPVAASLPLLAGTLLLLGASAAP
hIAP inh: human IAP inhibitors, primary screen, biochemical, luminescence, uHTS; Intestinal-type alkaline phosphatase (Homo sapiens), P09923; purified IAP, CDP-Star luminescence, 30 min; inhibition, % at 10 µM; actives 0.12% (n = 330,000); AID 2544, 2010;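 active = inhibition reaching a set limit with compound at 10 µM in the primary screen, cut at about 35% in these data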;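 note: plate controls were DMSO wells with enzyme for no effect and no-enzyme buffer wells for full effect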
bIAP activator: bovine intestinal alkaline phosphatase activators, primary screen, biochemical, bovine IAP, CDP-star luminescence | activation factor at 20 µM | alkaline phosphatase, intestinal [Bos taurus] | purified bovine IAP, 30 min; stronger effect = higher value; fold of DMSO-control signal, blank-subtracted | actives 0.17% (n = 200,000);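 active = activation factor of 2 or more at 20 µM, a signal rise over negative controls twice the positive control's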
mIAP activ: activators of mouse IAP, primary screen, biochemical, luminescence, uHTS; actives 0.24% (n = 330,000); activation factor at 10 µM; muIAP, CDP-Star luminescence, 30 min; stronger effect = higher value; 1 = vehicle-only enzyme signal, 0 = enzyme-free wells; intestinal alkaline phosphatase [Mus musculus];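 active = activation factor of at least 2 at 20 µM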
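also added = chemiluminescent substrate CDP-Star | test system = mouse IAP enzyme | signal = chemiluminescence readout | compound = DMSO-dissolved test compounds | incubation = 30 min at room temperature | benchmarks = DMSO wells, no-enzyme wells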
bIAP inh: bovine intestinal alkaline phosphatase inhibitors, primary screen, selectivity assay for TNAP inhibitor project, biochemical, bovine IAP, CDP-star luminescence; purified bovine IAP, 30 min; inhibition, % at 20 µM; 190,000 tested, under 10 active;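 active = over 50% inhibition of intestinal alkaline phosphatase at 20 µM in the single-dose screen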
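test system = bovine IAP enzyme | medium = DEA buffer 100 mM, pH 9.8, with MgCl2 1.0 mM, ZnCl2 0.02 mM | detection = luminescence | dosing = single compound dose of 20 µM, 2% DMSO final | incubation = 30 min reaction at room temperature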
hIAP act conf: human IAP activators, confirmation, biochemical, luminescence, single concentration, uHTS hits; actives 10% (n = 880); shares compounds with hIAP activ; activation (%Activity, negative = activation), % at 8.3 µM; purified IAP, CDP-Star luminescence, 30 min; stronger effect = lower value;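 active = at least twofold enzyme activation in any of six single-dose repeats, which the averaged readout prints as negative percent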
mIAP inh conf: inhibitors of mouse IAP, confirmation, biochemical, luminescence, single concentration; actives 4.7% (n = 11,000); shares compounds with mIAP inh; purified mouse IAP, CDP-Star luminescence, 30 min; inhibition, % at 10 µM;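 active = inhibition of at least 40% at 10 µM in either of the two replicates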;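 note: plate controls were DMSO wells with enzyme for no effect and buffer wells lacking enzyme for full effect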
The depositor's hits bear a star; i = inactive; / = no result given.

SMILES | mIAP inh | hIAP activ | hIAP inh | bIAP activator | mIAP activ | bIAP inh | mIAP inh conf | others
Nc1nonc1C(=O)N/N=C/c1ccc([N+](=O)[O-])o1 | 55* | 1 | -2 | 1 | 0.45 | 4 | 72*
COc1ccc(N2C(=O)NC(=O)/C(=C\c3ccc([N+](=O)[O-])s3)C2=O)cc1 | 23 | 0.95 | 5 | 1 | 0.77 | 2 | /
CN=C(SCC(=O)c1cccc(Cl)c1)c1c(O)n(C)c(=O)n(C)c1=O | 11 | 1 | -4 | / | 0.89 | / | /
O=C1NC(=S)NC(=O)C1=Cc1ccc2c(c1)CCN2CCCCl | 66* | 1 | -2 | / | 0.34 | / | 73*
CN(C)C(Cc1ccccc1)C(=O)c1cccs1 (centres undefined) | / | / | / | 1 | / | -5 | /
O=c1[nH]c(=O)n(-c2ccc(Br)cc2)c(O)c1C=NCCN1CCCCC1 | -2 | 1.2 | -18 | / | 1 | / | /
O=C1NC(=O)N(Cc2ccco2)C(=O)/C1=C\c1cccn1CCOc1ccc(Cl)cc1 | 49* | 1.1 | -12 | 0.9 | 0.51 | 15 | 50*
COc1cc(/C=C/[N+](=O)[O-])ccc1O | 46* | 0.76 | 24 | 0.9 | 0.54 | 11 | /
CCOc1ccc2nc(N=Nc3c(O)[nH]c(=S)[nH]c3=O)sc2c1 | 44* | 0.84 | 16 | 0.7 | 0.56 | 34 | /
COC(=O)C1=C(c2ccccc2OCc2ccccc2)C[C@@H]2CC[C@H]1N2C(=O)NCCCOC(C)C | 6 | 0.91 | 9 | / | 0.94 | / | /
O=C1NC(=O)N(c2ccccc2)C(=O)/C1=C/c1coc2ccc(O)cc2c1=O | 9 | 0.94 | 6 | / | 0.91 | / | /
Cc1cccc(C(O)(C(=O)NNC(=O)CN2CCN(C)CC2)c2cccc(C)c2)c1 | 0 | 1.7 | -75 | 2.3* | 1 | -129 | /
NC(Cc1cc(O)c(O)cc1O)C(=O)O (centres undefined) | 84* | 1.2 | -17 | / | 0.17 | / | 88*
COc1ccc(CNCCc2ccc3c(c2)OCO3)cc1Br | -1 | 1.1 | -7 | / | 1 | / | /
COc1cccc(N2C(=O)NC(=O)/C(=C/c3ccc([N+](=O)[O-])s3)C2=O)c1 | 48* | 0.93 | 7 | / | 0.52 | / | 51*
COc1ccc(-n2c(O)c(/C(C)=N/N3CCCCCC3)c(=O)[nH]c2=O)cc1 | 1 | 1 | -2 | / | 0.99 | / | /
O=C1NC(=O)N(Cc2ccco2)C(=O)/C1=C/c1ccc(-c2cccc([N+](=O)[O-])c2)o1 | 61* | 0.86 | 14 | 0.9 | 0.39 | 15 | 68*
N[C@@H](CCl)C(=O)O | -5 | 1.3 | -28 | / | 1.1 | / | /
N/C(=N\[N+](=O)[O-])N/N=C/c1ccc(O)cc1 | 2 | 0.83 | 17 | 1 | 0.98 | -2 | /
CC(C)C(=O)Nc1ccc(S(=O)(=O)N2CC3CC(C2)c2cccc(=O)n2C3)cc1 (centres undefined) | 2 | 1.2 | -17 | 1.1 | 0.98 | -8 | /
Cc1ccc(N2C(=O)/C(=C/c3ccc(CN(CCC#N)S(C)(=O)=O)o3)C(=O)NC2=S)cc1 | 47* | 0.94 | 6 | 1 | 0.53 | -1 | 44*
CN(C)c1ccc(/C=C2/C(=O)NC(=O)N(Cc3ccco3)C2=O)cc1 | 48* | 1.1 | -8 | 0.8 | 0.52 | 21 | 48*
CN(C)c1nc(-c2ccccc2)[n+](C)s1 | 6 | 0.58 | 42* | 1 | 0.94 | 1 | / | hIAP act conf=7
O=C(C1CCCN(c2nnc(-n3cccc3)s2)C1)N1CCC2(CC1)OCCO2 (centres undefined) | -6 | 1 | -4 | 0.9 | 1.1 | 10 | /
COc1ccccc1C1CC2CCC(C1OC(C)=O)N2Cc1ccccc1 (centres undefined) | 7 | 1.2 | -16 | / | 0.93 | / | /
SMILES | mIAP inh | hIAP activ | hIAP inh | bIAP activator | mIAP activ | bIAP inh | mIAP inh conf | others
C=CCN1C(=O)NC(=O)/C(=C\c2ccc(-c3ccccc3[N+](=O)[O-])o2)C1=O | 11 | 1.1 | -7 | 1 | 0.89 | 0 | /
Cc1cccc(OCCn2cccc2/C=C2/C(=O)NC(=O)N(Cc3ccco3)C2=O)c1 | 40* | 0.9 | 10 | / | 0.6 | / | 57*
O=[N+]([O-])c1cc(S(=O)(=O)c2ccc(O)c([N+](=O)[O-])c2)ccc1O | 63* | 1 | 0 | 0.7 | 0.37 | 29 | 53*
O=C1NC(=O)N(c2ccccc2F)C(=O)/C1=C/c1ccc(Sc2nc3ccccc3[nH]2)o1 | / | / | / | 0.9 | / | 13 | /
CCN(CC)c1ccc(/C=C2\C(=O)NC(=O)N(CC3CCCO3)C2=O)cc1 (centres undefined) | 11 | 0.95 | 5 | 0.2 | 0.89 | / | /
CCOC(=O)c1c(-n2c(C)cc(C=C3C(=O)NC(=S)NC3=O)c2C)sc2c1CCCC2 | 51* | 1 | -2 | 0.5 | 0.49 | / | /
Cn1c(O)c(C=NC2CCCCCC2)c(=O)[nH]c1=S | 5 | 0.96 | 4 | 1 | 0.95 | 5 | /
O=C1NC(=S)NC(=O)C1C/C=C/c1ccccc1 | 42* | 0.95 | 5 | 1 | 0.58 | -5 | /
Cc1ccc(C(O)(C(=O)NNC(=O)CN2CCN(C)CC2)c2ccc(C)cc2)cc1 | -13 | 1 | -2 | 0.9 | 1.1 | 10 | /
CC(C)Cc1nnc(NC(=O)CCC(=O)N2CCC3(CC2)OCCO3)s1 | -7 | 2.3* | -133 | / | 1.1 | / | / | hIAP act conf=-77
O=C1NC(=O)N(Cc2ccccc2)C(=O)/C1=C/C=C/c1ccco1 | 57* | 0.99 | 1 | / | 0.43 | / | 66*
O=C(C(=O)N1CCOCC1)c1cn(Cc2ccc(F)cc2)c2ccccc12 | -5 | 0.97 | 3 | / | 1 | / | /
CCN(CC)c1ccc(/C=C2/C(=O)NC(=O)N(Cc3ccco3)C2=O)cc1 | 61* | 1.1 | -9 | 0.8 | 0.39 | 20 | 46*
Fc1ccccc1CNCCc1ccc2c(c1)OCO2 | 3 | 0.9 | 10 | / | 0.97 | / | /
O=C(NC1CCCCC1)Oc1cc2oc(=O)sc2cc1Cl | 61* | 1.1 | -8 | / | 0.39 | / | 76*
O=C/C=C/c1ccccc1 | 4 | 0.91 | 9 | / | 0.96 | / | /
Cc1ccc(CN2C3CCCC2CC(NC(=O)Nc2cccc(F)c2)C3)cc1 (centres undefined) | i | 2.2* | -117 | 6.7* | 11* | i | -348 | hIAP act conf=-4
O=C1NC(=O)N(c2cccc(Cl)c2)C(=O)/C1=C\c1ccc(Sc2nc3ccccc3[nH]2)o1 | 46* | 1.1 | -7 | 1 | 0.54 | 0 | 50*
Cc1ccc(-c2nc(N3CCOCC3)s[n+]2-c2ccccc2)cc1 | / | / | / | 0.9 | / | 8 | /

Compound activity from PubChem.
